Target: T1, Cannabinoid receptor 1 (Homo sapiens, UniProt P21554)
Experiment: Agonist activity at human CB1 receptor expressed in Sf9 cells by GTP-europium binding assay
Conditions: not given
Method in brief: (§1)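 Membranes were from Sf9 insect cells cotransfected with CB1 or CB2 plus Gαi3 (Bmax 1.7 pmol/mL). Compound (0.01 nM–10 µM, 1% DMSO final) was added to buffer with Hepes, BSA, 10 mM MgCl2, 150 mM NaCl, 5 µM GDP, 10 nM GTP-europium, saponin and membranes (CB1 4.5 µg/well, CB2 14 µg/well). 100% efficacy was set by 3 µM reference agonist.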

T1 sequence (P21554 whole entry): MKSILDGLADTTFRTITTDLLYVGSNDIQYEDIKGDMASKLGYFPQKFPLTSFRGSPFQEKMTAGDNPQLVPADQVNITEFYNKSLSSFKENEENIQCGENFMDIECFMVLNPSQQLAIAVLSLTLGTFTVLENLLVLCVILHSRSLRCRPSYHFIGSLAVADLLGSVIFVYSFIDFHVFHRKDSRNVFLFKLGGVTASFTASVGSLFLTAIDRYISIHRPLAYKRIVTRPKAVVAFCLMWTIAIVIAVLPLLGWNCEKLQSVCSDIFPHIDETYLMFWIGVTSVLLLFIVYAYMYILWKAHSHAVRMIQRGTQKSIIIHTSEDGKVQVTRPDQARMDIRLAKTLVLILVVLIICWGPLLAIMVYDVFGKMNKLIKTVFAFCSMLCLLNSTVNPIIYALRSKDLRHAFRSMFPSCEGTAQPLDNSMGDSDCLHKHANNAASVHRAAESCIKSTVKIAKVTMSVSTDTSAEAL

**Q.** With O=C(CCc1nc(-c2ccc(F)cc2Cl)no1)Nc1nc2ccc(OC(F)(F)F)cc2s1 as the compound, how does the EC50 read?
**A.** The EC50 was 1900 nM.

**Q.** With O=C(CCc1nc(-c2ccc(F)cc2Cl)no1)Nc1ccc(C(F)(F)F)cc1Cl as the compound, how does the EC50 read?
**A.** The EC50 was greater than 10000 nM.

Target: T2, Cannabinoid receptor 2 (Homo sapiens, UniProt P34972)
Experiment: Agonist activity at human recombinant CB2 receptor expressed in Sf9 cells by GTP-europium binding assay
Conditions: not given
Method in brief: as §1

T2 sequence (P34972 whole entry): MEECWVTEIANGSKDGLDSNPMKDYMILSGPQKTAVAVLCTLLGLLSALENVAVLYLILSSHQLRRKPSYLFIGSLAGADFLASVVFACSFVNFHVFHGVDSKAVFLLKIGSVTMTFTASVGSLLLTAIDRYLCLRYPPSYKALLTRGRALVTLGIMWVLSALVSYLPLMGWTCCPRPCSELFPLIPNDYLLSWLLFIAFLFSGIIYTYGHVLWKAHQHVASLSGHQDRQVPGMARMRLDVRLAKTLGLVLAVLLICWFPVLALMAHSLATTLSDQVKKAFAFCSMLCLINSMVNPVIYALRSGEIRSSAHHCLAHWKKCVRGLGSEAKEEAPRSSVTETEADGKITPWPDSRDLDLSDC

**Q.** For O=C(CCc1nc(-c2ccc(F)cc2Cl)no1)Nc1nc2ccc(OC(F)(F)F)cc2s1, which EC50 is on record?
**A.** Its EC50 is 3 nM.

**Q.** Which EC50 does the source give for O=C(CCc1nc(-c2ccc(F)cc2Cl)no1)Nc1ccc(C(F)(F)F)cc1Cl here?
**A.** The EC50 was 370 nM.

Target: T1, Cannabinoid receptor 1
Experiment: Agonist activity at human recombinant CB1 receptor expressed in Sf9 cells by GTP-europium binding assay relative to CP-55940
Conditions: not given
Method in brief: as §1, with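 “µg/well). Incubation was 45 min at room temperature, then filtration and washing, with fluorescence read at 615 nm.” for “µg/well).”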

**Q.** With O=C(CCc1nc(-c2ccc(F)cc2Cl)no1)Nc1nc2ccc(OC(F)(F)F)cc2s1 as the compound, how does the Emax read?
**A.** The Emax was 36%.

Target: T2, Cannabinoid receptor 2
Experiment: Agonist activity at human recombinant CB2 receptor expressed in Sf9 cells by GTP-europium binding assay relative to CP-55940
Conditions: not given
Method in brief: as §1, with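 “µg/well). Incubation was 45 min at room temperature, then filtration and washing, with fluorescence read at 615 nm.” for “µg/well).”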

**Q.** With O=C(CCc1nc(-c2ccc(F)cc2Cl)no1)Nc1nc2ccc(OC(F)(F)F)cc2s1 as the compound, how does the Emax read?
**A.** The Emax was 120%.

**Q.** With O=C(CCc1nc(-c2ccc(F)cc2Cl)no1)Nc1ccc(C(F)(F)F)cc1Cl as the compound, how does the Emax read?
**A.** Its Emax is 41%.

Target: T1, Cannabinoid receptor 1
Experiment: Agonist activity at human recombinant CB1 receptor expressed in CHO-K1 cells assessed as inhibition of forskolin-stimulated intracellular cAMP level
Assay type: functional, cell-based
Conditions: not given
Method in brief: (§2)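 CHO-K1 cells stably expressing human or rat CB1 or CB2 were used. Compounds were diluted from DMSO into HBSS/HEPES/BSA buffer containing 60 µM forskolin, then combined with 5000 cells/well plus Alexa647 anti-cAMP antibody, 1 h at room temperature. A biotinylated-cAMP detection mix was added for another 1 h.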

**Q.** With O=C(CCc1nc(-c2ccc(F)cc2Cl)no1)Nc1nc2ccc(OC(F)(F)F)cc2s1 as the compound, how does the EC50 read?
**A.** Its EC50 is greater than 1000 nM.

Target: T2, Cannabinoid receptor 2
Experiment: Agonist activity at human recombinant CB2 receptor expressed in CHO-K1 cells assessed as inhibition of forskolin-stimulated intracellular cAMP level
Assay type: functional, cell-based
Conditions: not given
Method in brief: as §2

**Q.** For O=C(CCc1nc(-c2ccc(F)cc2Cl)no1)Nc1nc2ccc(OC(F)(F)F)cc2s1, which EC50 is on record?
**A.** The EC50 was 6.5 nM.

Target: T1, Cannabinoid receptor 1
Experiment: Agonist activity at human recombinant CB1 receptor expressed in CHO-K1 cells assessed as inhibition of forskolin-stimulated intracellular cAMP level relative to CP-55940
Assay type: functional, cell-based
Conditions: not given
Method in brief: as §2, with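 “h. Emission at 665 nm gave concentration-response curves and EC50; Emax is expressed as a percentage of the reference agonist maximum.” for “h.”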

**Q.** With O=C(CCc1nc(-c2ccc(F)cc2Cl)no1)Nc1nc2ccc(OC(F)(F)F)cc2s1 as the compound, how does the Emax read?
**A.** The Emax was 36%.

Target: T2, Cannabinoid receptor 2
Experiment: Agonist activity at human recombinant CB2 receptor expressed in CHO-K1 cells assessed as inhibition of forskolin-stimulated intracellular cAMP level relative to CP-55940
Assay type: functional, cell-based
Conditions: not given
Method in brief: as §2, with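 “h. Emission at 665 nm gave concentration-response curves and EC50; Emax is expressed as a percentage of the reference agonist maximum.” for “h.”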

**Q.** Which Emax does the source give for O=C(CCc1nc(-c2ccc(F)cc2Cl)no1)Nc1nc2ccc(OC(F)(F)F)cc2s1 here?
**A.** The Emax was 99%.

Target: Cannabinoid receptor 1 (Rattus norvegicus, UniProt P20272)
Experiment: Agonist activity at rat recombinant CB1 receptor expressed in CHO-K1 cells assessed as inhibition of forskolin-stimulated intracellular cAMP level
Assay type: functional, cell-based
Conditions: not given
Method in brief: as §2

Sequence of Cannabinoid receptor 1 (Rattus norvegicus, UniProt P20272) (P20272 whole entry): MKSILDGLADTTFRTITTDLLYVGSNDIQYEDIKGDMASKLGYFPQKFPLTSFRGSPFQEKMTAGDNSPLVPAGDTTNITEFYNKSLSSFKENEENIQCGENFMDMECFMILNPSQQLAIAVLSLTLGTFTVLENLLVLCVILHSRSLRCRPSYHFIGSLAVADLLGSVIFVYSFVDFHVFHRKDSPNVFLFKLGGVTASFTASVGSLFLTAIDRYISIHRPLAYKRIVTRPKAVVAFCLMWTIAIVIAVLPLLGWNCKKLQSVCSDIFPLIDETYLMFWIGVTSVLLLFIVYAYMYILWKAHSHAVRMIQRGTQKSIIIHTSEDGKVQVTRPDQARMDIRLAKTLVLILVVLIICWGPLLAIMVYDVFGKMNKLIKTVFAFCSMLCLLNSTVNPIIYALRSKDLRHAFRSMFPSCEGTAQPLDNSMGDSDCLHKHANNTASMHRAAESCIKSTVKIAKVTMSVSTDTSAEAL

**Q.** With O=C(CCc1nc(-c2ccc(F)cc2Cl)no1)Nc1nc2ccc(OC(F)(F)F)cc2s1 as the compound, how does the EC50 read?
**A.** Its EC50 is greater than 1000 nM.

Target: T3, Cannabinoid receptor 2 (Rattus norvegicus, UniProt Q9QZN9)
T3 sequence (Q9QZN9 whole entry): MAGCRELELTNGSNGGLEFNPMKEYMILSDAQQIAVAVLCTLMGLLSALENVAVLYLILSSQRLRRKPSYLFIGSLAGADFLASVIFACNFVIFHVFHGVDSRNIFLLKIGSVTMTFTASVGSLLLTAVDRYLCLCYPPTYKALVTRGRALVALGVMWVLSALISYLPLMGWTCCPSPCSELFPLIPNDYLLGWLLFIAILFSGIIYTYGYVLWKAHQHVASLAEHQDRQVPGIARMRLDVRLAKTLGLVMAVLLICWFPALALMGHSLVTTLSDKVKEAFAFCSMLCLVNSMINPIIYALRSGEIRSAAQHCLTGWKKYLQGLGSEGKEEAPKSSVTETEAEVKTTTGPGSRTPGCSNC
Experiment: Agonist activity at rat recombinant CB2 receptor expressed in CHO-K1 cells assessed as inhibition of forskolin-stimulated intracellular cAMP level
Assay type: functional, cell-based
Conditions: not given
Method in brief: as §2, with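 “h. Emission at 665 nm gave concentration-response curves and EC50; Emax is expressed as a percentage of the reference agonist maximum.” for “h.”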

**Q.** With O=C(CCc1nc(-c2ccc(F)cc2Cl)no1)Nc1nc2ccc(OC(F)(F)F)cc2s1 as the compound, how does the EC50 read?
**A.** Its EC50 is 6.9 nM.

Target: Cannabinoid receptor 1 (Rattus norvegicus) (UniProt P20272)
Experiment: Agonist activity at rat recombinant CB1 receptor expressed in CHO-K1 cells assessed as inhibition of forskolin-stimulated intracellular cAMP level relative to CP-55940
Assay type: functional, cell-based
Conditions: not given
Method in brief: as §2, with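 “h. Emission at 665 nm gave concentration-response curves and EC50; Emax is expressed as a percentage of the reference agonist maximum.” for “h.”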

Sequence of Cannabinoid receptor 1 (Rattus norvegicus) (P20272 whole entry): as the sequence (P20272 whole entry) above

**Q.** For O=C(CCc1nc(-c2ccc(F)cc2Cl)no1)Nc1nc2ccc(OC(F)(F)F)cc2s1, which Emax is on record?
**A.** The Emax was 21%.

Target: T4, Cannabinoid receptor 2 (Rattus norvegicus) (UniProt Q9QZN9)
T4 sequence (whole entry): T3 sequence (Q9QZN9 whole entry)
Experiment: Agonist activity at rat recombinant CB2 receptor expressed in CHO-K1 cells assessed as inhibition of forskolin-stimulated intracellular cAMP level relative to CP-55940
Assay type: functional, cell-based
Conditions: not given
Method in brief: as §2, with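 “h. Emission at 665 nm gave concentration-response curves and EC50; Emax is expressed as a percentage of the reference agonist maximum.” for “h.”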

**Q.** For O=C(CCc1nc(-c2ccc(F)cc2Cl)no1)Nc1nc2ccc(OC(F)(F)F)cc2s1, which Emax is on record?
**A.** Its Emax is 98%.

System: not listed separately
Experiment: Metabolic stability in human liver microsomes
Assay type: ADME, Microsome
Conditions: read-out: Stability

**Q.** For O=C(CCc1nc(-c2ccc(F)cc2Cl)no1)Nc1nc2ccc(OC(F)(F)F)cc2s1, which microsomal CLint is on record?
**A.** Its microsomal CLint is less than 100 µL/min/mg.

System: not listed separately
Experiment: Metabolic stability in rat liver microsomes
Assay type: ADME, Microsome
Conditions: read-out: Stability

**Q.** Which microsomal CLint does the source give for O=C(CCc1nc(-c2ccc(F)cc2Cl)no1)Nc1nc2ccc(OC(F)(F)F)cc2s1 here?
**A.** The microsomal CLint was less than 100 µL/min/mg.

System: not listed separately
Experiment: Cmax in rat at 10 mg/kg, po
Assay type: ADME, organism-based
Parameters: dose 10 mg/kg, route oral
Conditions: in vivo

**Q.** For O=C(CCc1nc(-c2ccc(F)cc2Cl)no1)Nc1ccc(C(F)(F)F)cc1Cl, which Cmax is on record?
**A.** Its Cmax is 100 ng/mL.

System: not listed separately
Experiment: AUC in rat at 10 mg/kg, po
Assay type: ADME, organism-based, Plasma
Parameters: dose 10 mg/kg, route oral
Conditions: plasma

**Q.** With O=C(CCc1nc(-c2ccc(F)cc2Cl)no1)Nc1ccc(C(F)(F)F)cc1Cl as the compound, how does the AUC read?
**A.** The AUC was 460 ng·h/mL.

System: not listed separately
Experiment: Oral bioavailability in rat at 10 mg/kg
Assay type: ADME, organism-based
Conditions: in vivo

**Q.** Which bioavailability does the source give for O=C(CCc1nc(-c2ccc(F)cc2Cl)no1)Nc1ccc(C(F)(F)F)cc1Cl here?
**A.** The bioavailability was 13%.

System: not listed separately
Experiment: Half life in rat at 10 mg/kg, po
Assay type: ADME, organism-based
Parameters: dose 10 mg/kg, route oral
Conditions: in vivo

**Q.** Which half-life does the source give for O=C(CCc1nc(-c2ccc(F)cc2Cl)no1)Nc1ccc(C(F)(F)F)cc1Cl here?
**A.** Its half-life is 1.6 h.

From ChEMBL document CHEMBL1156631 (J Med Chem, 2008)
